Read-outs that look alike come from different tables or passages of the source.
Columns and labels:
[1] = target: T1, rat brain MAGL (Rattus norvegicus, UniProt Q8R431); test: [3H]2-OG hydrolysis assay; type: biochemical; conditions: for IC50: IC50, inhibition of [3H]2-OG hydrolysis, 0.5 μM [3H]2-OG; for pIC50 in [3H]2-OG assay: positive control
T1 sequence (Q8R431 1-303): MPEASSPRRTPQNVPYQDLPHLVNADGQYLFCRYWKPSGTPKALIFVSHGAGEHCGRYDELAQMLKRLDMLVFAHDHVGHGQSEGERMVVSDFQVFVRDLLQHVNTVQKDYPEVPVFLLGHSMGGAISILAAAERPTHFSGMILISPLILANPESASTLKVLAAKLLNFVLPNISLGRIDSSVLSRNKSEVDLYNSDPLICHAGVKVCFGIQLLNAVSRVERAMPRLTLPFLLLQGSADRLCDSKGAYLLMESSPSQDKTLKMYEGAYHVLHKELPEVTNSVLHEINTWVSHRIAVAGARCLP
How it was run: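 Rat brain preparation, test compound and buffer (10 mM Tris-HCl, 1 mM EDTA, pH 7.4) were preincubated 0–60 min. [3H]2-OG diluted with unlabelled 2-OG was then added to 0.5 μM final, with 0.125% w/v fatty acid-free BSA. Kinetics: no preincubation, 2 min incubation. Reversibility: 60 min preincubation, then 20-fold dilution. JZL184 was the positive control. Means of 3–4 runs.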

[2] = target: T2, human recombinant MAGL (hMAGL) (Homo sapiens, UniProt Q99685); test: human recombinant MAGL inhibition enzyme assay; type: biochemical
T2 sequence (Q99685 1-303): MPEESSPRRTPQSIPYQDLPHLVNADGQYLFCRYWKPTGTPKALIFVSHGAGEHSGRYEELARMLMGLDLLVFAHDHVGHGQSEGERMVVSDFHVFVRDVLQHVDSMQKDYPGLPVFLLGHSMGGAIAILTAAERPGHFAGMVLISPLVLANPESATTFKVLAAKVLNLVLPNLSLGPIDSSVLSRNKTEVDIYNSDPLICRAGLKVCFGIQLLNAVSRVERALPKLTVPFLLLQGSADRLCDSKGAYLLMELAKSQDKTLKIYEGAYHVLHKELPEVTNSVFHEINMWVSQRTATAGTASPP
How it was run: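 Commercial MAGL inhibitor screening kit with human recombinant enzyme, run per the manufacturer's instructions. JZL195 was the positive control. IC50 from dose-response curve fitting, averaged over 3–5 runs.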

[3] = target: T3, FAAH (Rattus norvegicus, UniProt P97612); test: [3H]AEA hydrolysis assay; type: biochemical
T3 sequence (P97612 1-579): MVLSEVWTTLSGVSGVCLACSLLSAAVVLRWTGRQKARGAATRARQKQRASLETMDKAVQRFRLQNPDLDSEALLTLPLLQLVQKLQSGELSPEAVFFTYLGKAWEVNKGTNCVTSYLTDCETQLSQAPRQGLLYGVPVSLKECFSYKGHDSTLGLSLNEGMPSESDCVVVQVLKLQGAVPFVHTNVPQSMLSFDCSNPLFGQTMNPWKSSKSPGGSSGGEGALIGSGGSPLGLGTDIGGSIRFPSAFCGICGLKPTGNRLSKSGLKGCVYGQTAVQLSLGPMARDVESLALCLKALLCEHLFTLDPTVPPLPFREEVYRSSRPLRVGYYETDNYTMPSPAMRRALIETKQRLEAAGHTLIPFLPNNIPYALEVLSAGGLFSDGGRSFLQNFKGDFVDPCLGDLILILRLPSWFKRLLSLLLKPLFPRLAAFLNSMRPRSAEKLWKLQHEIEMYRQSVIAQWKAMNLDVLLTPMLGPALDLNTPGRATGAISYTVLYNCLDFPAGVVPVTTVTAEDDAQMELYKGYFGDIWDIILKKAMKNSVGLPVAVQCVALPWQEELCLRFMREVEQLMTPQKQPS

[4] = target: CB1 (Homo sapiens, UniProt P21554); test: CB1 receptor agonist and antagonist assays; type: cell-based; conditions: up to 30 μM concentration
Sequence of CB1 (P21554 whole entry, species assumed): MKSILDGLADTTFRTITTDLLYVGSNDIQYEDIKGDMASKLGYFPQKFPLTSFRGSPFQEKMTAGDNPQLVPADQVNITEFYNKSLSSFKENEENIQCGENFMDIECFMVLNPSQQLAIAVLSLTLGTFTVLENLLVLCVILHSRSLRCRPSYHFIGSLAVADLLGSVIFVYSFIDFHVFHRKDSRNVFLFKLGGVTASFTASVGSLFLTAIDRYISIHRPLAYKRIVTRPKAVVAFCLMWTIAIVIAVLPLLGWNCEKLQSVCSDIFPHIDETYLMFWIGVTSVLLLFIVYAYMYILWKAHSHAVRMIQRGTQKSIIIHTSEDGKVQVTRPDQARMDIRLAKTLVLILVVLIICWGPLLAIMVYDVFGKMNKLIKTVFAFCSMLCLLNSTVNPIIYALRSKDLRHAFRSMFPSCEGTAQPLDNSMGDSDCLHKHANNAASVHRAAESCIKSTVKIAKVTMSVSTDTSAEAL
How it was run: (§1)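 Run by the NIMH Psychoactive Drug Screening Program to its published protocols, in agonist and antagonist formats. CP55940 was the agonist control at both receptors. Rimonabant was the CB1 antagonist control and SR144528 the CB2 antagonist control. Dose-response curves were generated, averaged over 3–5 runs.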

[5] = target: CB2 (Homo sapiens, UniProt P34972); test: CB2 receptor agonist and antagonist assays; type: cell-based; conditions: up to 30 μM concentration
Sequence of CB2 (P34972 whole entry, species assumed): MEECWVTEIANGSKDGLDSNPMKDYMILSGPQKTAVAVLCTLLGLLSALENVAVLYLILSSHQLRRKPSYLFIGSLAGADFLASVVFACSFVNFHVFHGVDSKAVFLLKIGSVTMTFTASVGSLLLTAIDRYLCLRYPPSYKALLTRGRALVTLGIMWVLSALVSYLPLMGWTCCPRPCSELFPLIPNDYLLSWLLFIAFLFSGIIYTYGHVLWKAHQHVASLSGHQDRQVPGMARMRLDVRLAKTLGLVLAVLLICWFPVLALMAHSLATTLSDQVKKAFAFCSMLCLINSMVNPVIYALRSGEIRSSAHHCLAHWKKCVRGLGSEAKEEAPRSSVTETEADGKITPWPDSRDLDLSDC
How it was run: as §1

[6] = target: T4, ABHD6 (Mus musculus, UniProt Q8R2Y0); test: activity based protein profiling; type: biochemical; conditions: up to 10 μM concentration
T4 sequence (Q8R2Y0 1-336): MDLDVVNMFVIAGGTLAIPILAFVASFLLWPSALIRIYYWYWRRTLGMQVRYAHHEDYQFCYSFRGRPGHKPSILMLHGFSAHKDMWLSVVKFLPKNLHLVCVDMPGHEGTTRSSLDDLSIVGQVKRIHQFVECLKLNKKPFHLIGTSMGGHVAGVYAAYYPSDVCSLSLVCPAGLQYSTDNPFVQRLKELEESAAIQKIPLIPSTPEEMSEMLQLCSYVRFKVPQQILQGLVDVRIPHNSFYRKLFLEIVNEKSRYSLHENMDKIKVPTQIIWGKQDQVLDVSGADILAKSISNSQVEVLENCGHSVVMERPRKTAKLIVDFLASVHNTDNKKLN
How it was run: (§2)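 Mouse brain membrane proteome (1 mg/mL) preincubated with DMSO or test compound (1 and 10 μM) for 30 min at 37 °C. FP-rhodamine (1 μM final) was then added for 1–180 min at room temperature. Samples were separated by SDS-PAGE and read by in-gel fluorescence. Band intensity is given relative to DMSO (100%). MJN110 was the positive control; 3 runs.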

[7] = target: T5, ABHD12 (Mus musculus, UniProt Q99LR1); test: activity based protein profiling; type: biochemical; conditions: up to 10 μM concentration
T5 sequence (Q99LR1 1-398): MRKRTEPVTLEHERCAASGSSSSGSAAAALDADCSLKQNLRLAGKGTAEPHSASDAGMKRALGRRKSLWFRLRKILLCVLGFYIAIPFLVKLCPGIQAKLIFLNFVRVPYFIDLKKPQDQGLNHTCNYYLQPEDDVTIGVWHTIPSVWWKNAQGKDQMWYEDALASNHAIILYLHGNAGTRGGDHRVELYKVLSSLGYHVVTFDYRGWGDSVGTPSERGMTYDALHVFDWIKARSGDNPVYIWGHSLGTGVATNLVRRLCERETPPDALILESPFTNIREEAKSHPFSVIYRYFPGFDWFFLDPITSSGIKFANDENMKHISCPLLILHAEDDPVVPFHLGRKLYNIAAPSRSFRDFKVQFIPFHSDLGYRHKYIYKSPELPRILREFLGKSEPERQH
How it was run: as §2

[8] = LogP by shake flask method; type: physicochemical; conditions: n-octanol/water
How it was run: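 n-Octanol/water liquid-liquid partition ('shake flask'), following the OECD 107 guideline. Compound quantified in each phase by LC-MS; n = 3.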

[9] = target: T1, rat brain MAGL; conditions: read-out: IC50, inhibition of [3H]2-OG hydrolysis, cited from earlier work
[10] = test system: brain; test: PET brain uptake of 19; conditions: in vivo

COc1ccc(-c2noc(C3CN(C(=O)OC(C(F)(F)F)C(F)(F)F)C3)n2)cc1 [Compound 10, 1,1,1,3,3,3-hexafluoropropan-2-yl 3-(3-(4-methoxyphenyl)-1,2,4-oxadiazol-5-yl)azetidine-1-carboxylate]
Ki [1]: 1.03 nM | time-dependency of inhibition ([1]; 0.2, 0.6 and 1 nM inhibitor): time-dependent inhibition | IC50 ([1]; 60 min of pre-incubation): 0.68 nM | IC50 ([1]; without pre-incubation): 3.9 nM | binding mechanism ([1]; dilution experiments and ABPP time course): irreversible binding mechanism | IC50 [2]: 12.7 nM | selectivity towards MAGL over FAAH [3]: 30–50 fold | interaction with CB1 [4]: No significant interactions | interaction with CB2 [5]: No significant interactions | interaction with ABHD6 [6]: No significant interactions | interaction with ABHD12 [7]: No significant interactions | logP [8]: 1.23 ± 0.1

O=C(Oc1ccc([N+](=O)[O-])cc1)N1CCC(C(O)(c2ccc3c(c2)OCO3)c2ccc3c(c2)OCO3)CC1 [JZL184]
pIC50 in [3H]2-OG assay ([1]; 60 min preincubation): 8.24±0.02 | pIC50 in [3H]2-OG assay ([1]; without preincubation): 6.46±0.04 | IC50 ([9]; preincubation 0 min): 350 nM | IC50 ([9]; preincubation 30 min): 12 nM | IC50 ([9]; preincubation 60 min): 5.8 nM

COc1cccc(-c2noc(C3CN(C(=O)OC(C(F)(F)F)C(F)(F)F)C3)n2)c1 [Compound 11, 1,1,1,3,3,3-hexafluoropropan-2-yl 3-(3-(3-methoxyphenyl)-1,2,4-oxadiazol-5-yl)azetidine-1-carboxylate]
logP [8]: 1.17 ± 0.14

O=C(Oc1ccc([N+](=O)[O-])cc1)N1CCN(Cc2cccc(Oc3ccccc3)c2)CC1 [JZL195, reference compound]
block of human recombinant MAGL hydrolysis ([2]; 4.4 μM, positive control): completely blocked

O=C(OC(C(F)(F)F)C(F)(F)F)N1CC(c2nc(-c3ccc(F)cc3)no2)C1 [Compound 19, ^11C-carbonyl labeled 1,1,1,3,3,3-hexafluoropropan-2-yl 3-(3-(4-fluorophenyl)-1,2,4-oxadiazol-5-yl)azetidine-1-carboxylate]
peak SUV in brain [10]: ca. 1.4 SUV

O=C(OC(C(F)(F)F)C(F)(F)F)N1CC(c2nc(-c3cccc(F)c3)no2)C1 [Compound 9, 1,1,1,3,3,3-hexafluoropropan-2-yl 3-(3-(3-fluorophenyl)-1,2,4-oxadiazol-5-yl)azetidine-1-carboxylate]
logP [8]: 1.42 ± 0.11

O=C(OC(C(F)(F)F)C(F)(F)F)N1CC(c2nc(-c3ccc(F)cc3)no2)C1 [Compound 8, 1,1,1,3,3,3-hexafluoropropan-2-yl 3-(3-(4-fluorophenyl)-1,2,4-oxadiazol-5-yl)azetidine-1-carboxylate]
IC50 [2]: 13.4 nM | logP [8]: 1.45 ± 0.01

From article PMC5966020 (Journal of medicinal chemistry, 2018)
